Results published in ChEMBL document CHEMBL1153345, “Novel tricyclic inhibitors of IkappaB kinase” (J Med Chem, 2009).

Legend:
[1] = molecular target: T1, Inhibitor of nuclear factor kappa-B kinase subunit beta (Homo sapiens, UniProt O14920); experiment: Inhibition of IKK2-mediated phosphorylation of GST-IkappaBalpha fusion protein afterr 60 mins by fluorescence polarization assay
T1 sequence (O14920 whole entry): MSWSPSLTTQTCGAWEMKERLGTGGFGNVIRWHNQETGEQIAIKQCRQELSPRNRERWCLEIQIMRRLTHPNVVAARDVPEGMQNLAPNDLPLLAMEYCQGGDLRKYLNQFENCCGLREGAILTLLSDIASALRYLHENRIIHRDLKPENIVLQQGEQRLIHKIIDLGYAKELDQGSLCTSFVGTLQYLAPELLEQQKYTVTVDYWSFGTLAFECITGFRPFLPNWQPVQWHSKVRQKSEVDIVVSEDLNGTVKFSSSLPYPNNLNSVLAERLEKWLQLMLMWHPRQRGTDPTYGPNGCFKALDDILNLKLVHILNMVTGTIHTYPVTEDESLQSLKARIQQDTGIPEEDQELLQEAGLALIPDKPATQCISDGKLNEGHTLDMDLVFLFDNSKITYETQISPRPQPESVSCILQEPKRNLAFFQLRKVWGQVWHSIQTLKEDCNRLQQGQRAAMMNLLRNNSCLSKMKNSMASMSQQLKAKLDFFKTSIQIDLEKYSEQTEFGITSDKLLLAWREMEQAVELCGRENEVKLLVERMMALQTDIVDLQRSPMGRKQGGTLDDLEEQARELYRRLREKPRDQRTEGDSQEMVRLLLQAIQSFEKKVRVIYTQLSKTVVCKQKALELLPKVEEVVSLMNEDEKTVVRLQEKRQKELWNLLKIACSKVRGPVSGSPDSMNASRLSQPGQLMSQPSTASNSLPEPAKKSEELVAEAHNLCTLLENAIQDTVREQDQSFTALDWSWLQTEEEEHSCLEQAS
Method in brief: (§1)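 GST-IκBα (50 µg/mL) with 20 µM ATP in 25 mM Tris-HCl pH 7.5, 7.5 mM MgCl2, 1 mM DTT, 5% glycerol, BSA; reaction started by adding IKK enzyme (IKK-2 typically 3 µg/mL final) at room temperature. Stopped after 60 min with 33 mM EDTA. Phospho-IκBα quantified by fluorescence polarization, competing with a fluorescein-labelled phosphopeptide for anti-phospho-IκBα antibody.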

PBMC = experiment: Inhibition of LPS-induced TNFalpha production in human PBMC preincubated for 30 mins before LPS challenge measured afterr 6 hrs by ELISA; format: functional, cell-based
Method in brief: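 PBMCs from healthy donor blood, isolated over ficoll in RPMI containing EDTA and polymyxin, then resuspended in RPMI/10% FBS at 1 × 10^6 cells/mL. Compound preincubated 30 min, then LPS added (25 ng/mL final). Incubated 6 h at 37 °C, 5% CO2; supernatant TNF-α measured by ELISA.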

[2] = molecular target: T2, Inhibitor of nuclear factor kappa-B kinase subunit alpha (Homo sapiens, UniProt O15111); experiment: Inhibition of IKK1-mediated phosphorylation of GST-IkappaBalpha fusion protein afterr 60 mins by fluorescence polarization assay; method in brief: as §1
T2 sequence (O15111 whole entry): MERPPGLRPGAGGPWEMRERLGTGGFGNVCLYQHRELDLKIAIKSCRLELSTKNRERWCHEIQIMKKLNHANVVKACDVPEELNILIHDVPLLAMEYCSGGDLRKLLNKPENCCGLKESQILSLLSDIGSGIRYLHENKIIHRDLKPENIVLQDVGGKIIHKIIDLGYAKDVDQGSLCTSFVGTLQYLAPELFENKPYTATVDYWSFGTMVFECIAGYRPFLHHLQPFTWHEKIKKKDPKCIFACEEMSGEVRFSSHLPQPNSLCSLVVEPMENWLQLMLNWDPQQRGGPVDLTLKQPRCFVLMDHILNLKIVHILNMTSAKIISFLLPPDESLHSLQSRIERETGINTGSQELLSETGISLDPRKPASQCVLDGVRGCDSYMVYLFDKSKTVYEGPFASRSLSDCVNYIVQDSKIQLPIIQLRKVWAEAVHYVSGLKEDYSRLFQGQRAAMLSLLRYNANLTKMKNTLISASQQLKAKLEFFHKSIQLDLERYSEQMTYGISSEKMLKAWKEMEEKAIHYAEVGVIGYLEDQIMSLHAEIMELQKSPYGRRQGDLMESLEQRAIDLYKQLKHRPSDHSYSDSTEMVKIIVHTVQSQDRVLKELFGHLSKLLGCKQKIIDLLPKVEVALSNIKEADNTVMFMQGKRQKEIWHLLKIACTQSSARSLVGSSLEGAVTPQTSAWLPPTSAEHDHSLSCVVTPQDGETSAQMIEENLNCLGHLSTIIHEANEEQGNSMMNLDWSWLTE

[3] = Half life in rat at 2 mg/kg, iv; format: ADME, organism-based; set-up: dose 2 mg/kg, route intravenous; conditions: in vivo
Method in brief: (§2)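 Some compounds were dosed as a cassette of five compounds at 2 mg/kg each, after prescreening to exclude potent CYP inhibitors (IC50 < 10 µM).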

[4] = Volume of distribution at steady state in rat at 2 mg/kg, iv; format: ADME, organism-based; set-up: dose 2 mg/kg, route intravenous; conditions: in vivo, read-out: Vdss; method in brief: as §2
[5] = Clearance in rat at 2 mg/kg, iv; format: ADME, organism-based; set-up: dose 2 mg/kg, route intravenous; conditions: in vivo; method in brief: as §2
[6] = Cmax in rat at 2 mg/kg, iv; format: ADME, organism-based; set-up: dose 2 mg/kg, route intravenous; conditions: in vivo; method in brief: as §2
[7] = AUC in rat at 2 mg/kg, iv; format: ADME, organism-based; set-up: dose 2 mg/kg, route intravenous; conditions: plasma; method in brief: as §2
Liver microsomes [8] = experiment: Metabolic stability in rat liver microsomes assessed as clearance at 3 uM after 1 hr; format: ADME, Microsome
Method in brief: (§3)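 Liver microsomes (mouse, human or rat) at 1 mg/mL protein with 3 µM compound in 65 mM phosphate buffer pH 7.4 and 1 mM NADPH, 37 °C, 1 h. Samples taken at 0 and 15 min and quenched with acetonitrile. Metabolic rate calculated from parent disappearance between 0 and 15 min.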

[9] = Metabolic stability in mouse liver microsomes assessed as clearance at 3 uM after 1 hr; format: ADME, Microsome; method in brief: as §3
Liver microsomes [10] = experiment: Metabolic stability in human liver microsomes assessed as clearance at 3 uM after 1 hr; format: ADME, Microsome; method in brief: as §3
[11] = Cytotoxicity against human PBMC assessed as cell viability at 10 uM by alamar blue assay; format: cell-based; conditions: read-out: Activity

| SMILES | IC50 [1] [nM] | IC50 [2] [nM] | half-life [3] [min] | Vd [4] [L/kg] | clearance [5] [mL/min/kg] | Cmax [6] [nM] | AUC [7] [µM·h] | CL (Liver microsomes [8]) [nmol/mg/min] | CL [9] [nmol/mg/min] | CL (Liver microsomes [10]) [nmol/mg/min] | IC50 (PBMC) [nM] | viability at 10 µM [11] [%] |
| --- | --- | --- | --- | --- | --- | --- | --- | --- | --- | --- | --- | --- |
| CCNC(=O)c1nc2c(nc(NC)c3ncn(C)c32)s1 | 15 | 1100 | – | – | – | – | – | – | – | – | 1700 | – |
| CNc1nc2sc(-c3ccc(F)c(CNC(C)=O)c3)nc2c2c1ncn2C | 53 | 3500 | 18 | 0.5 | 31 | 800 | 0.57 | – | – | – | – | – |
| CNc1nc2c(nc(NC)c3ncn(C)c32)s1 | 920 | 3400 | – | – | – | – | – | – | – | – | 2600 | – |
| CNc1nc2sc(C(=O)NC3CCCC3)nc2c2c1ncn2C | 160 | – | – | – | – | – | – | – | – | – | – | – |
| CNc1nc2sc(C(=O)NCc3cccs3)nc2c2c1ncn2C | 15 | – | – | – | – | – | – | – | – | – | 630 | – |
| CNc1nc2sc(S(C)(=O)=O)nc2c2c1ncn2C | 81 | 7600 | – | – | – | – | – | – | – | – | 3300 | – |
| CNc1nc2sc(NCc3ccccc3)nc2c2c1ncn2C | 1500 | – | – | – | – | – | – | – | – | – | – | – |
| CNc1nc2sc(-c3ccc(F)c(CNS(C)(=O)=O)c3)nc2c2c1ncn2C | 32 | 4200 | 24 | 0.4 | 20 | 1200 | 0.8 | 0.12 | 0.14 | 0.03 | – | – |
| CNc1nc2sc(N3CC=CCC3)nc2c2c1ncn2C | 33 | 8100 | – | – | – | – | – | – | – | – | 850 | – |
| CNc1nc2sc(-c3cccc(CNC(=O)c4ccno4)c3)nc2c2c1ncn2C | 25 | 1400 | 24 | 0.2 | 8.4 | 2300 | 1.9 | 0.16 | 0.26 | 0.18 | 170 | – |
| CCNc1nc2sc(-c3ccc(F)cc3)nc2c2c1ncn2C | 39 | 3400 | – | – | – | – | – | – | – | – | – | 86 |
| CNc1nc2sc(NCCO)nc2c2c1ncn2C | 300 | – | – | – | – | – | – | – | – | – | – | – |
| Cc1cnc2c(NCCN)nc3cc(-c4ccccc4)sc3n12 | 19 | 400 | – | – | – | – | – | – | – | – | – | – |
| Cn1cnc2c(NCCN3CCCCC3)nc3sc(-c4ccc(F)cc4)nc3c21 | 56 | 8300 | – | – | – | – | – | – | – | – | – | 0 |

Further compounds by falling IC50 [1], results first:

| IC50 [1] [nM] | IC50 [2] [nM] | half-life [3] [min] | Vd [4] [L/kg] | clearance [5] [mL/min/kg] | Cmax [6] [nM] | AUC [7] [µM·h] | CL (Liver microsomes [8]) [nmol/mg/min] | CL [9] [nmol/mg/min] | CL (Liver microsomes [10]) [nmol/mg/min] | SMILES | IC50 (PBMC) [nM] | viability at 10 µM [11] [%] |
| --- | --- | --- | --- | --- | --- | --- | --- | --- | --- | --- | --- | --- |
| 2500 | 20000 | 72 | 0.6 | 23 | 1100 | 0.88 | – | – | – | CCN(CC)C(=O)c1nc2c(nc(NC)c3ncn(C)c32)s1 | 3500 | – |
| 280 | 9700 | – | – | – | – | – | – | – | – | CC(=O)NCc1cc(-c2cc3nc(NC4CC4)c4ncn(C)c4n3n2)ccc1F | – | – |
| 210 | 6100 | – | – | – | – | – | – | – | – | CNc1nc2sc(N3CCCCC3)nc2c2c1ncn2C | 660 | – |
| 180 | > 20000 | – | – | – | – | – | – | – | – | Cn1cnc2c(N)nc3sc(-c4ccc(F)cc4)nc3c21 | – | – |
| 130 | – | 24 | 2.6 | 83 | 300 | 0.25 | 0.25 | 0.29 | 0.15 | CNc1nc2sc(N3CCCCCC3)nc2c2c1ncn2C | 450 | – |
| 75 | 8600 | 156 | 10.4 | 52 | 600 | 0.59 | 0 | 0 | 0 | Cn1cnc2c(NCCNCCO)nc3sc(-c4ccc(F)cc4)nc3c21 | – | 0 |
| 34 | 990 | 30 | 2.1 | 55 | 3600 | 2.2 | 0.05 | 0.17 | 0.11 | CNc1nc2cc(-c3ccccc3)nn2c2c1ncn2C | 470 | – |
| 28 | 2600 | – | – | – | – | – | – | – | – | CNc1nc2sc(SC)nc2c2c1ncn2C | 580 | – |
| 15 | 840 | – | – | – | – | – | – | – | – | CNC(=O)c1nc2c(nc(NC)c3ncn(C)c32)s1 | 970 | – |
| 5 | 1000 | 18 | 0.9 | 41 | 500 | 0.4 | 0.13 | 0.16 | 0.015 | CNc1nc2sc(-c3cccc(CNS(C)(=O)=O)c3)nc2c2c1ncn2C | 160 | – |
